Laboratory results taken from publication PMC6438848 (Saudi Pharmaceutical Journal : SPJ, 2018).

What was measured:
[1] = test system: MCF-7 cells (human breast carcinoma); assay: In vitro antiproliferative assay; type: cell-based; details: for IC50: Homo sapiens, MCF7, 72 h, read-out: IC50 ± SD
[2] = Determination of lipophilicity by RP UPLC; type: physicochemical; details: for log kw (capacity factor of the analyte in pure water): Kinetex C18, methanol 0.65-0.95 v/v, 25 °C; for -S (slope of the regression curve): log k = log kw + SΦ
How it was run: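 Kinetex C18 column (150 × 4.6 mm, 2.6 µm) on a UPLC with UV detection at 254 nm. Test compound was dissolved in methanol at 10 µg/ml. Isocratic methanol fractions ran at 0.5 ml/min and 25 °C. Dead time was taken from uracil. log k was regressed linearly on methanol fraction Φ (Soczewiński–Wachtmeister), giving log kw as the intercept and S as the slope.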

[3] = test system: HeLa cells (human cervical carcinoma); assay: In vitro antiproliferative assay; type: cell-based; details: for IC50: Homo sapiens, 72 h, read-out: IC50 ± SD
[4] = test system: MV-4-11 cells (biphenotypic B myelomonocytic leukemia); assay: In vitro antiproliferative assay; type: cell-based, human; details: for IC50: Homo sapiens, MV4-11, 72 h, read-out: IC50 ± SD
[5] = test system: Hep-G2 cells (human hepatocellular carcinoma); assay: In vitro antiproliferative assay; type: cell-based; details: for IC50: Homo sapiens, HepG2, 72 h, read-out: IC50 ± SD
[6] = test system: DAUDI cells (Burkitt lymphoma); assay: In vitro antiproliferative assay; type: cell-based, human; details: for IC50: Homo sapiens, Daudi, 72 h, read-out: IC50 ± SD
[7] = test system: Du-145 cells (human prostate carcinoma); assay: In vitro antiproliferative assay; type: cell-based; details: for IC50: Homo sapiens, DU-145, 72 h, read-out: IC50 ± SD
[8] = test system: HT-29 cells (human colon adenocarcinoma); assay: In vitro antiproliferative assay; type: cell-based; details: for IC50: Homo sapiens, HT-29, 72 h, read-out: IC50 ± SD
[9] = test system: human cancer cell lines (MV-4-11, MCF-7, JURKAT, HT-29, Hep-G2, HeLa, Du-145, DAUDI); assay: In vitro antiproliferative assay, summary over several cancer cell lines; type: cell-based; details: read-out: IC50 values in relation to other cell lines
[10] = test system: JURKAT cells (human leukemic T-cell lymphoblast); assay: In vitro antiproliferative assay; type: cell-based; details: for IC50: Homo sapiens, Jurkat, 72 h, read-out: IC50 ± SD
[11] = test system: MCF-10A normal human mammary gland epithelial cells; assay: cells; type: cell-based; details: for IC50: Homo sapiens, MCF-10A, 72 h, read-out: IC50 ± SD; for cytotoxic activity against MCF-10A, times lower than against cancer cell lines: MCF-10A vs MCF-7, JURKAT, HT-29, Hep-G2, HeLa, Du-145, DAUDI; for cytotoxic activity against MCF-10A, times lower than against cancer cells: MCF-10A vs MV4-11 (cancer cell lines)

Row | SMILES | IC50 [1] [µg/mL] | Φ0 lipophilicity parameter (−log kw/S) [2] | log kw (capacity factor of the analyte in pure water) [2] | -S (slope of the regression curve) [2] | IC50 [3] [µg/mL] | IC50 [4] [µg/mL] | IC50 [5] [µg/mL] | IC50 [6] [µg/mL] | IC50 [7] [µg/mL] | IC50 [8] [µg/mL] | IC50 [9] [µg/mL] | IC50 [10] [µg/mL] | IC50 [11] [µg/mL] | cytotoxic activity against MCF-10A, times lower than against cancer cell lines [11] | cytotoxic activity against MCF-10A, times lower than against cancer cells [11] | further results
1 | Fc1ccc([N+]2=NN(CCCl)CC2)cc1.[Cl-] [2i, 1-(2-Chloroethyl)-3-(4-fluorophenyl)-4,5-dihydro-1H-1,2,3-triazol-3-ium chloride] | 61.4 ± 21.8 | 1.824 | −1.873 | 1.027 | 51.3 ± 14.7 | 51.4 ± 11.9 | 70.2 ± 13.9 | 75.6 ± 17.8 |  |  |  |  |  |  |  | 
2 | ClCCN1CC[N+](c2ccc(Cl)cc2)=N1.[Cl-] [2e, 1-(2-Chloroethyl)-3-(4-chlorophenyl)-4,5-dihydro-1H-1,2,3-triazol-3-ium chloride] | 15.1 ± 2.77 | 1.196 | −3.503 | 2.928 | 12.5 ± 2.23 | 7.69 ± 3.17 | 14.9 ± 4.66 | 13.6 ± 3.66 | 30.1 ± 10.2 | 31.9 ± 8.14 | 12.5 to 36.4 | 13.6 ± 3 | 49.3 ± 15.5 | 1–5 times | 6–11 times | 
3 | CCOC(=O)c1ccc([N+]2=NN(CCCl)CC2)cc1.[Cl-] [2f, 1-(2-Chloroethyl)-3-(4-(ethoxycarbonyl)phenyl)-4,5-dihydro-1H-1,2,3-triazol-3-ium chloride] | 20.9 ± 2.19 | 1.301 |  | 2.259 | 23.5 ± 3.32 | 6.16 ± 1.76 | 27.8 ± 10.1 | 61.9 ± 24.8 | 22.8 ± 10.1 | 5.59 ± 0.632 |  | 36 ± 7.11 | 42 ± 17.3 |  | 6–11 times | 
4 | ClCCN1CC[N+](c2ccccc2)=N1.[Cl-] [2b, 1-(2-Chloroethyl)-3-phenyl-4,5-dihydro-1H-1,2,3-triazol-3-ium chloride] | 50.4 ± 8.08 | 1.519 | −2.002 | 1.318 | 39.4 ± 11.5 | 44.6 ± 4.37 | 37.9 ± 17.1 | 40.2 ± 4.29 |  | 48.9 ± 18.7 |  | 68.5 ± 6.36 |  |  |  | 
5 | O=[N+]([O-])c1ccc([N+]2=NN(CCCl)CC2)cc1.[Cl-] [2g, 1-(2-Chloroethyl)-3-(4-nitrophenyl)-4,5-dihydro-1H-1,2,3-triazol-3-ium chloride] | 23.9 ± 7.48 | 2.532 |  | 0.594 | 29 ± 5.35 | 14.1 ± 7.75 | 32.1 ± 1.4 |  | 34.1 ± 1.35 | 47.6 ± 3.42 |  | 49.1 ± 14.1 | 36.6 ± 9.52 |  |  | 
6 | N.N.[Cl][Pt][Cl] [cis-platin, reference compound] |  |  |  |  |  |  |  |  |  |  |  |  |  |  |  | IC50 ± SD ([1]; MCF-7, 72 h exposure, SRB): 1.73 ± 0.443 µg/mL; IC50 ± SD ([7]; Du-145, 72 h exposure, SRB): 0.59 ± 0.086 µg/mL; IC50 ± SD ([3]; 72 h exposure, SRB): 0.37 ± 0.137 µg/mL; IC50 ± SD ([8]; HT-29, 72 h exposure, SRB): 3.63 ± 0.715 µg/mL; IC50 ± SD ([4]; MV-4-11, 72 h exposure, MTT): 0.76 ± 0.184 µg/mL; IC50 ± SD ([10]; JURKAT, 72 h exposure, MTT): 0.24 ± 0.056 µg/mL; IC50 ± SD ([5]; Hep-G2, 72 h exposure, SRB): 0.68 ± 0.147 µg/mL; IC50 ± SD ([11]; MCF-10A normal cells, 72 h exposure, SRB): 4.65 ± 1.171 µg/mL; IC50 ± SD ([6]; DAUDI, 72 h exposure, MTT): 1.07 ± 0.208 µg/mL
7 | Cc1ccc([N+]2=NN(CCCl)CC2)cc1.[Cl-] [2c, 1-(2-Chloroethyl)-3-p-tolyl-4,5-dihydro-1H-1,2,3-triazol-3-ium chloride] | 19.8 ± 3.02 | 1.338 |  | 2.000 | 18.1 ± 7.04 | 5.42 ± 2.52 | 23.8 ± 5.36 | 4.91 ± 1.53 | 36.4 ± 5.29 | 16.2 ± 7.37 | 12.5 to 36.4 | 13.1 ± 0.503 | 61.6 ± 13.1 | 1–5 times | 6–11 times | 
8 | CC(=O)c1ccc([N+]2=NN(CCCl)CC2)cc1.[Cl-] [2a, 3-(4-Acetylphenyl)-1-(2-chloroethyl)-4,5-dihydro-1H-1,2,3-triazol-3-ium chloride] | 45.1 ± 1.65 | 1.958 |  | 0.755 | 39.4 ± 9.77 | 13.4 ± 5.94 | 38.5 ± 12.3 |  | 89 ± 9.31 | 49.3 ± 17.4 |  | 66.2 ± 13.4 | 80 ± 8.43 |  |  | 
9 | FC(F)(F)c1cccc([N+]2=NN(CCCl)CC2)c1.[Cl-] [2d, 1-(2-Chloroethyl)-3-(3-(trifluoromethyl)phenyl)-4,5-dihydro-1H-1,2,3-triazol-3-ium chloride] | 16.5 ± 4.14 | 1.204 | −3.373 | 2.802 | 22.7 ± 2.98 | 5.59 ± 3.03 | 14.9 ± 1.08 | 17.6 ± 2.29 | 30.9 ± 3.15 | 31.7 ± 5.45 | 12.5 to 36.4 | 24.3 ± 1.22 | 32.6 ± 2.79 | 1–5 times | 6–11 times | 
